Assay outcomes (PubChem)
APJ ag: agonists of human APJ apelin receptor. P35414. 330,000 compounds, 0.11% hits. activation, % at 20 µM. CHO-K1 APJ PathHunter beta-arrestin, luminescence; 0% DMSO wells, 100% apelin;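 active = activation more than six SD over the plate average, tested at 20 µM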;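 also: 0% = DMSO alone and 100% = apelin-13 at 10 nM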
Target sequence (P35414 whole entry, looked up): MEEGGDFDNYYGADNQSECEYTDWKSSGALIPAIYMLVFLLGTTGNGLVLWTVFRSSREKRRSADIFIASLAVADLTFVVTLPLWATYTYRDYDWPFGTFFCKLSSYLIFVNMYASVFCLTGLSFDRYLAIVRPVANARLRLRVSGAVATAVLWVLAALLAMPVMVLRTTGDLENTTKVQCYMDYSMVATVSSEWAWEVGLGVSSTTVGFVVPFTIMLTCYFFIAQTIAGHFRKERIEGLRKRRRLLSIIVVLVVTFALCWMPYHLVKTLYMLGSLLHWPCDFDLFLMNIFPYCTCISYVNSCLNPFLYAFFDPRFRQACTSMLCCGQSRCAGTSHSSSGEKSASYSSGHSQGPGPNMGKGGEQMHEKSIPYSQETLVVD
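Incubation: overnight seeding, 90 min compound at 25 °C, 1 h detection; test system: PathHunter CHO-K1 APJ (AGTRL-1) beta-arrestin reporter cells; amount: 1000 cells/well; doses: one dose, 20 µM compound, 1% DMSO; measured by: beta-gal luminescence; measure: agonist-driven arrestin binding to APJ; benchmarks: negative DMSO alone, positive Apelin-13 at 10 nM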
EBI2 antag: blocks human EBI2 receptor beta-arrestin signaling. EBI2 beta-arrestin recruitment, luminescence, 7a,25-OHC stimulated. AID 651636. 360,000 compounds, 0.81% hits. inhibition, % at 5 µM; in the data active = inhibition above about 38%;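 also: enzyme fragment complementation signal reports receptor beta-arrestin coupling in cells; 0% = agonist plus DMSO wells and 100% = wells without agonist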
hiPSC survival: enhancers of human iPSC single-cell survival. hiPSC single-cell survival, ATPlite luminescence; 100% = ROCK inhibitor wells, 0% = DMSO. survival enhancement, % at 20 µM. 360,000 compounds, 0.044% hits. AID 602274; in the data active = survival enhancement above about 18%;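 also: cells exposed to compounds for 16 hours before the ATP read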
APJ antag: APJ receptor antagonism; P35414; CHO-K1 APJ beta-arrestin complementation, luminescence; inhibition, % at 20 µM; 330,000 compounds, 0.32% hits;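 active = inhibition above about 40% at 20 µM, limit read from the data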;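 also: cells challenged with 10 nM apelin-13 agonist together with compound; plate controls were apelin-13 plus DMSO wells for no effect and DMSO wells lacking apelin-13 for full effect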
CXCR6 inh: CXCR6 (human) receptor inhibition. O00574. CHO-K1 PathHunter CXCR6 beta-arrestin, luminescence. inhibition, % at 20 µM. 360,000 compounds, 0.36% hits. AID 602244; in the data active = inhibition above about 34%, passing the limit was not always enough;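 also: antagonist mode with CXCL16 agonist at 10 nM final; 0% = 10 nM CXCL16 with DMSO and 100% = unstimulated wells without agonist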
Target sequence (O00574 whole entry, looked up): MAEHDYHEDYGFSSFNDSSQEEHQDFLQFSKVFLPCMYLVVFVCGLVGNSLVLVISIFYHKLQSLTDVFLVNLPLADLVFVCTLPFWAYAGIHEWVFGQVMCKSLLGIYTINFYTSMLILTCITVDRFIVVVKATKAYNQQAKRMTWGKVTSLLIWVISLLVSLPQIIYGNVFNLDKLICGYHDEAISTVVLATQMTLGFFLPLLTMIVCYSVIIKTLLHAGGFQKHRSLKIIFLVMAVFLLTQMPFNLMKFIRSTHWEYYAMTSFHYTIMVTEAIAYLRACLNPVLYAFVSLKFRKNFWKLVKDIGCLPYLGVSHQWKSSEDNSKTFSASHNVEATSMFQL
CCR6 antagonist: antagonists of human CCR6 receptor; P51684; CHO-K1 CCR6 PathHunter beta-arrestin, luminescence, CCL20-stimulated; inhibition, % at 20 µM; 340,000 compounds, 0.49% hits;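 active = compounds whose inhibition of the agonist-driven luminescence signal at 20 µM reaches about 50%, limit read from the data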;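 also: cells stimulated with CCL20 at 14 nM final; plate controls were DMSO with CCL20 for no effect and DMSO without agonist for full effect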
CXCR6 antag conf: confirmation of human CXCR6 receptor antagonists; 700 compounds, 65% hits; inhibition, % at 20 µM; CHO-K1 CXCR6 PathHunter beta-arrestin, luminescence; shares compounds with CXCR6 inh; AID 602409;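 active = mean inhibition over four retests above 40%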;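 also: receptor stimulated with 10 nM CXCL16 agonist; beta-galactosidase fragment complementation upon beta-arrestin recruitment to receptor; plate controls were CXCL16 plus DMSO for no effect and DMSO without CXCL16 for full effect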
* marks the source's active call; other numbers are inactive results. Most compounds without a hit are left out; they make up all but 1.5% or so of the library.

What do the screens show for `Cc1ccccc1CC(=O)Nc1ccc(S(=O)(=O)N2CCN(C)CC2)cc1`?
APJ ag: -3.2; EBI2 antag: -7.5; hiPSC survival: -0.4; APJ antag: -16.5; CXCR6 inh: 5.5; CCR6 antagonist: -4.0

How did CCc1ccc2c(c1)/C(=C/C(=O)c1cccs1)C(=O)N2 do in these assays?
APJ ag: 2.8; EBI2 antag: 66.6*; hiPSC survival: -1.6; APJ antag: -1.5; CXCR6 inh: 40.6*; CCR6 antagonist: 44.7; CXCR6 antag conf: 24.8

Results for Cc1cc(=O)n2[nH]c(SCc3ccccc3)nc2n1 ?
APJ ag: -2.3; EBI2 antag: 10.5; hiPSC survival: -0.6; APJ antag: -8.6; CXCR6 inh: 2.0; CCR6 antagonist: -0.1

What do the screens show for `c1ccc(C[C@H]2CN=C(Nc3ccccc3)N2CC2CCCC2)cc1`?
EBI2 antag: 2.6; hiPSC survival: -0.2; CXCR6 inh: 1.7

How did Cc1nn(-c2ccccc2)c(C)c1C(=O)OC(C)C(=O)Nc1ccc(C(N)=O)cc1 (stereo not drawn) do in these assays?
APJ ag: -3.3; EBI2 antag: 0.8; hiPSC survival: -1.4; APJ antag: 2.1; CXCR6 inh: 1.3; CCR6 antagonist: 4.6

What do the screens show for `CCNC(=S)N/N=C(\C)c1ccc(Cl)s1`?
APJ ag: -4.8; EBI2 antag: 3.2; hiPSC survival: -0.3; APJ antag: 30.2; CXCR6 inh: 41.1*; CCR6 antagonist: 32.1; CXCR6 antag conf: 26.1

What do the screens show for `C[C@@H]1CC[C@H](Cc2ccc(-n3cccc3)cc2)N1C(=O)OC(C)(C)C`?
EBI2 antag: 11.1; hiPSC survival: -1.2; CXCR6 inh: 52.7*; CXCR6 antag conf: 9.9

How did CCn1nc(NC(C)=O)c2cc3ccc(C)cc3nc21 do in these assays?
APJ ag: 0.5; EBI2 antag: 1.8; hiPSC survival: -0.5; APJ antag: 2.6; CXCR6 inh: 44.3*; CCR6 antagonist: -5.0; CXCR6 antag conf: 6.3

What do the screens show for `COc1ccc2nc(C)cc(Nc3ccc(C)cc3)c2c1`?
APJ ag: -1.8; EBI2 antag: 16.0; hiPSC survival: 0.8; APJ antag: 3.9; CXCR6 inh: 58.5*; CCR6 antagonist: 11.7; CXCR6 antag conf: 1.3

What do the screens show for `O=C(COC(=O)c1ccc2ccccc2c1)NCc1ccccc1`?
EBI2 antag: 1.7; hiPSC survival: -0.3; CXCR6 inh: -0.4

Results for Cc1nnc(SCC(=O)NNC(=O)c2ccccc2)n1N ?
APJ ag: -2.3; EBI2 antag: -5.6; hiPSC survival: 0.0; APJ antag: -5.0; CXCR6 inh: -9.4; CCR6 antagonist: 3.6

How did O=C(O)c1cc(N=Cc2c(O)c3ccccc3oc2=O)ccc1O do in these assays?
APJ ag: -1.0; EBI2 antag: -2.3; hiPSC survival: -0.5; APJ antag: -6.9; CXCR6 inh: -2.9; CCR6 antagonist: 0.6

Results for CC(=O)OCCNc1cc(Sc2nc3ccccc3[nH]2)c2nonc2c1[N+](=O)[O-] ?
EBI2 antag: 59.4*; hiPSC survival: 0.1; CXCR6 inh: 96.0*; CCR6 antagonist: 103.0*; CXCR6 antag conf: 104.9*

Results for Cc1ccccc1/C=N/Nc1ccnc2cc(Cl)ccc12 ?
EBI2 antag: 21.7; hiPSC survival: -1.4; CXCR6 inh: 8.7; CCR6 antagonist: 15.9

What do the screens show for `CCC(=O)N1CCN(c2nnc(-c3ccccc3)c3ccccc23)CC1`?
APJ ag: -0.7; EBI2 antag: 0.7; hiPSC survival: 0.1; APJ antag: 15.6; CXCR6 inh: 4.9; CCR6 antagonist: 6.5

Results for O=C1OCCN1C(=O)[C@H]1[C@H](c2ccc(Cl)cc2)C(c2ccc(F)cc2)=NN1c1ccc(Br)cc1 ?
EBI2 antag: 14.1; hiPSC survival: -2.8; CXCR6 inh: 37.8*; CCR6 antagonist: 12.9; CXCR6 antag conf: -7.0

What do the screens show for `C=C(C)c1cc2c(ccc3ccc(=O)oc32)o1`?
APJ ag: -1.0; EBI2 antag: 0.7; hiPSC survival: 1.9; APJ antag: 4.8; CXCR6 inh: 1.5; CCR6 antagonist: 0.7

How did COc1cccc(-c2csc(N3CCN(C(=O)Nc4ccccc4OC)CC3)n2)c1 do in these assays?
APJ ag: -4.1; EBI2 antag: -1.6; hiPSC survival: 0.1; APJ antag: -4.7; CXCR6 inh: 68.0*; CCR6 antagonist: -6.5; CXCR6 antag conf: -7.7

How did Nc1ccc2c(c1)C(=O)CCC2 do in these assays?
EBI2 antag: -11.3; hiPSC survival: -3.8; CXCR6 inh: -4.0

What do the screens show for `O=C(COC(=O)c1cc(=O)[nH]c(=O)[nH]1)Nc1ccccc1F`?
APJ ag: -5.0; EBI2 antag: 3.3; hiPSC survival: -1.1; APJ antag: 3.4; CXCR6 inh: 4.8; CCR6 antagonist: -0.4

How did Cc1c(Cl)cccc1NC(=S)NC(=O)c1cncc(Br)c1 do in these assays?
APJ ag: -3.1; EBI2 antag: 6.2; hiPSC survival: -0.4; APJ antag: 15.7; CXCR6 inh: 42.2*; CCR6 antagonist: 33.4; CXCR6 antag conf: 35.5

What do the screens show for `N#CCC(=O)Nc1ccc(C(=O)OCC(=O)NC2CCCc3ccccc32)cc1` (stereo not drawn)?
APJ ag: -0.3; EBI2 antag: -13.0; hiPSC survival: -0.4; APJ antag: 8.8; CXCR6 inh: -2.6; CCR6 antagonist: 10.5

Results for N#C/C(=C/c1ccc(-c2ccccc2)o1)c1nc(-c2cccs2)cs1 ?
EBI2 antag: 12.5; hiPSC survival: 4.5; CXCR6 inh: 11.9; CCR6 antagonist: 16.6

What do the screens show for `O=C(COC(=O)/C=C/c1ccccc1)NC(=O)NCc1ccccc1`?
APJ ag: -1.2; EBI2 antag: 9.3; hiPSC survival: -1.8; APJ antag: -2.3; CXCR6 inh: 16.6; CCR6 antagonist: 20.3

What do the screens show for `O=C1C=C(c2ccc(-c3ccccc3)c(F)c2)C[C@@H](c2ccc(Cl)cc2)C1`?
APJ ag: -2.2; EBI2 antag: 37.8; hiPSC survival: -2.3; APJ antag: -0.1; CXCR6 inh: -8.8; CCR6 antagonist: 12.5

What do the screens show for `O=[N+]([O-])c1c(NCCCO)cc(Sc2ccc(Cl)cc2)c2nonc12`?
EBI2 antag: 32.7; hiPSC survival: -0.6; CXCR6 inh: 76.6*; CCR6 antagonist: 98.5*; CXCR6 antag conf: 95.8*

How did O=C(C#Cc1cccc([N+](=O)[O-])c1)c1ccccc1 do in these assays?
APJ ag: 10.1; EBI2 antag: 18.5; hiPSC survival: -1.8; APJ antag: 31.3; CXCR6 inh: 72.2*; CXCR6 antag conf: 70.9*
